Screening results deposited in PubChem by several laboratories.
UPR XBP1 act: adaptive UPR (XBP1) activation; CHO-XBP1 luciferase reporter, IRE1-XBP1 UPR activation, luminescence; percent of tunicamycin response, DMSO as zero; activation, % at 20 µM; 330,000 tested, 0.33% active; AID 463104;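 active means versus positive control, 20 µM dose yields 30% or more activation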;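 further: 100% = tunicamycin at 10 µg/mL and 0% = DMSO only wells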
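Material: CHO cell line with stable XBP1 luciferase reporter; schedule: 16-18 h cell attachment at 37 °C, then 6 h compound exposure; signal: glow luminescence from Steady-Glo reagent; medium: serum-containing F12 medium, 10% FBS; benchmarks: tunicamycin 10 µg/mL and vehicle-only wells; read-out: percent activation relative to tunicamycin reference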
UPR CHOP act: activators of apoptotic arm of unfolded protein response (CHOP) | AID 449763 | CHO-CHOP luciferase reporter, UPR activation, luminescence; percent of tunicamycin response over DMSO baseline | activation, % at 10 µM | 330,000 tested, 0.34% active;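 active means at 10 µM dose, activation of 40% or more, normalized to positive control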;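 further: 100% = tunicamycin at 10 µg/mL and 0% = DMSO alone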
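Assay system: CHO-CHOP cells, stable luciferase reporter of PERK-eIF2a-CHOP signalling / Buffer or medium: F12 plus 10% serum / Compound dosing: one dose, 10 µM in 0.5% DMSO / Times: 6 h compound treatment, 37 °C / Technique: luciferase luminescence / Read-out: % reporter activation, DMSO baseline versus tunicamycin full activation / Benchmarks: tunicamycin and DMSO controls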
hiPSC survival: enhancers of human iPSC single-cell survival | hiPSC single-cell survival, ATPlite luminescence; 100% = ROCK inhibitor wells, 0% = DMSO | survival enhancement, % at 20 µM | 360,000 tested, 0.044% active; in the data active means survival enhancement above about 18%;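 further: cells exposed to compounds for 16 hours before the ATP read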
Cardio protect: myocardial damage modulation in H9c2 cells | H9c2 cardiomyocytes, H2O2 injury protection, ATPLite, 2 h | protection from H2O2 cell death, % at 20 µM | 360,000 tested, 0.63% active;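 active means compounds giving at least 50% protection of heart cells from peroxide-induced death in the single-dose screen, raw or plate-pattern-corrected value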;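 further: 0% = DMSO wells with peroxide and 100% = DMSO wells without peroxide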
CHOP inh: inhibitors of CHOP induction in ER stress response; CHO-K1 CHOP-promoter luciferase, tunicamycin-induced, 15-18 h; 220,000 tested, 3.8% active; inhibition, % at 10 µM;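 active means compounds that reduced the stress-induced luciferase reporter signal by more than about 70% of percent inhibition, limit read from the data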;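 further: 0% = tunicamycin plus vehicle and 100% = wells without tunicamycin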
Numbers without * were called inactive; x = no result given. The full list was thinned out, with hits kept by preference.

SMILES | UPR XBP1 act | UPR CHOP act | hiPSC survival | Cardio protect | CHOP inh
COc1cccc(/C=N/NC(=O)Cn2ccnc2C)c1 | -2 | 2 | 1 | -6 | 5
C=CCSc1nc(C)c2cc(C)cc(C)c2n1 | 1 | 1 | 1 | -12 | 96*
Cn1c(N)c(C(=O)N2CCN(c3ccccc3)CC2)c(=O)n(C)c1=O | x | x | -2 | 8 | x
CCOc1ccc(-c2ccc(/C=C3/C(=N)N4C(C)=CSC4=NC3=O)o2)c([N+](=O)[O-])c1 | 3 | 4 | 0 | 11 | 88*
CC1(c2nnnn2Cc2ccccc2)CCC(=O)N1Cc1ccco1 (stereo not given) | x | x | 1 | x | x
CC(=O)Oc1c(Sc2ccccc2[N+](=O)[O-])c(C)nn1C(C)(C)C | -2 | -1 | 0 | 5 | 75*
CC(=O)Nc1ccc2nc(NC(=O)c3ccco3)sc2c1 | -4 | 3 | 0 | 0 | x
COc1ccc(/C=N/Nc2snc(SC)c2C#N)cc1OC | 15 | 9 | 1 | -2 | 76*
COc1cc(/C=N/NC(=O)c2ccncc2)ccc1OC(=O)c1ccccc1Cl | 7 | 1 | 3 | 74* | 21
COc1cc(OC)c(OC)cc1C#N | -3 | 1 | -2 | 4 | 35
CCCCNC(=O)c1nc(C2CCN(S(=O)(=O)c3ccccc3C(F)(F)F)CC2)oc1-c1cccc(C(F)(F)F)c1 | x | x | 2 | -4 | x
O=C(Nc1cccs1)Nc1nnc([C@@H]2C[C@H](O)[C@@H](CO)O2)s1 | x | x | 1 | -5 | x
CCOC(=O)/C(C#N)=C/c1cc2cc(C)c(C)cc2nc1Cl | -1 | 4 | 0 | 3 | -4
O=C(CCc1ccccc1)NC(=S)Nc1cccc(Br)c1 | 1 | 8 | -2 | -6 | 72*
CC1(C(=O)NS(=O)(=O)c2ccc(F)cc2F)CCN1C(=O)c1ccc(C2CCCCC2)cc1 (stereo not given) | x | x | 5 | 2 | x
CCCCCCCn1ccc(=N)cc1 | -1 | 8 | 1 | -29 | 67
Cc1nnc(SCC(=O)Nc2nc3c(s2)CC(C)CC3)s1 (stereo not given) | 4 | 3 | -1 | -26 | 84*
COc1cccc(/C=C2/C(=O)NN(c3ccc(Br)cc3)C2=O)c1O | -6 | 4 | 0 | 52* | x
COc1cc(CCN(C(=O)c2cccc(S(C)(=O)=O)c2)C(CCc2ccccc2)c2nc3ccccc3[nH]2)cc(OC)c1 (stereo not given) | x | x | 1 | 7 | x
Cn1ncc(Cl)c1C(=O)N/N=C/c1ccccn1 | -3 | 1 | 2 | 51* | 6
CC(C)(C)OC(=O)C[C@H]1C/C=C\C[C@@H](CC(=O)N(CCO)Cc2ccccc2)C(=O)NC[C@@H](c2ccccc2)OC1=O | -3 | 0 | -1 | 6 | x
Brc1cc2c(cc1C1OCCCO1)OCO2 | x | x | 3 | 3 | x
COc1ccc(O)c(/C=N/NC(=O)c2ccc(CSc3nc(C)cc(C)n3)cc2)c1 | -3 | -2 | 6 | 57* | 71*
COc1c2occc2c(OC)c2c(=O)cc(C(F)(F)C(F)(F)F)oc12 | 2 | -2 | 1 | 0 | 83*
Cc1cccc(NC(=O)c2nc[nH]c2C(=O)N[C@@H](C)C(=O)OC(C)(C)C)c1 | -5 | 2 | -2 | 2 | 86*
SMILES | UPR XBP1 act | UPR CHOP act | hiPSC survival | Cardio protect | CHOP inh
CC(C)C[C@H](NC(=O)CC[C@H]1O[C@@H](n2ccc(=O)[nH]c2=O)[C@H](O)[C@@H]1O)C(=O)O | x | x | -2 | 10 | x
COc1ccccc1C(=O)Oc1ccc(C(C)(C)C)cc1 | 0 | 4 | -1 | -32 | 75*
CCn1c(Cn2nnc(-c3ccccc3)n2)nnc1SCc1ccc(Cl)c(Cl)c1 | -3 | -1 | 3 | -15 | 81*
CCCc1ccc(OCc2ccc(C(=O)O)o2)c(OC)c1 | 1 | -8 | 1 | -12 | 3
CCOC(=O)c1cc2c3ccccc3n(CC)c2nc1N | 4 | -3 | 2 | -4 | 73*
COC(=O)c1c(C)oc2ccc(OC(=O)c3cccs3)cc12 | -1 | -3 | 9 | -5 | 86*
O=C(NC(NC(=O)c1ccccc1)c1ccccc1)c1ccccc1 | -2 | 0 | -2 | -3 | 80*
CCOC(=O)c1ccccc1NC(=O)CSc1ncc(C(=O)OCC)c(N)n1 | 0 | 0 | -2 | -1 | 75*
CCCc1[nH]nc2c1C(c1ccccc1OC)C(C#N)=C(N)O2 (stereo not given) | 0 | 3 | 0 | 5 | 22
CCOc1ccc(Oc2cc(NC(=O)c3ccco3)cc([N+](=O)[O-])c2)cc1 | x | x | 0 | -5 | 87*
CSc1ccccc1NC(=O)c1cc(CC(C)C)on1 | 0 | 5 | -3 | -12 | 75*
O=C(NNC(=O)c1cc(Br)ccc1Cl)c1csc(N2CCOCC2)n1 | -3 | 4 | 0 | 4 | x
CCCCN(Cc1ccccc1)S(=O)(=O)c1cc(Br)cc2c1N(C(C)=O)C(C)C2 (stereo not given) | -2 | 0 | 0 | -18 | 84*
O=C(Nc1ccccn1)c1sc2cccc(F)c2c1Cl | -2 | -4 | -1 | -28 | 78*
CCN(Cc1ccccc1)C(=O)c1cc2c(=O)oc3ccc(C)cc3c2s1 | -1 | -2 | -1 | 97* | 62
Brc1ccc2[nH]c3c(N4CCc5ccccc5C4)ncnc3c2c1 | 2 | 7 | x | x | 64
CNC(=O)C1CCC(=O)N1Cc1c[nH]c2ccccc12 (stereo not given) | x | x | -1 | 2 | x
O=C(NNC(=O)c1cc(Br)ccc1O)c1csc(N2CCOCC2)n1 | -2 | -1 | 0 | 66* | x
COCCn1c(C2CCCCC2)nc2sc3ccccc3c(=O)c2c1=O | -1 | -1 | 0 | 19 | 92*
C[C@H]1CN([C@@H](C)CO)S(=O)(=O)c2ccc(Br)cc2O[C@H]1CN(C)C(=O)c1cccnc1 | x | x | 0 | 4 | x
O=C(N/N=C(\c1ccccc1)c1cccnc1)c1ccc(O)cc1 | -2 | 1 | 0 | 4 | x
COc1cc2c(cc1OC)C1(CCCC1)C(N)=C2C#N | 0 | -4 | -1 | 0 | 70*
CCOC(=O)c1ccc(N/C=C/C(=O)c2ccc(OC)c(OC)c2)cc1 | 4 | 0 | 0 | -2 | 62
c1ccc(-c2cn(-c3ccccc3)c3ncnc(N4CCCCC4)c23)cc1 | -2 | 1 | 2 | 5 | 52
Cc1nc2ccccn2c1C(=O)/C=C/c1cccc([N+](=O)[O-])c1 | 6 | 116* | -4 | 6 | -137
O=c1cc2c(nn1Cc1c(Cl)cccc1Cl)-c1ccccc1CC2 | 2 | 6 | -1 | -6 | 85*
